# Source: ChEMBL document CHEMBL1152796, “Azole antimicrobial pharmacophore-based tetrazoles: synthesis and biological evaluation as potential antimicrobial and anticonvulsant agents” (Bioorg Med Chem, 2009)
# Activity calls are given as the source filed them. The calls are words filed in the database; no cut-off is given here.
# Test system: Aspergillus fumigatus
# Assay: Antifungal activity against Aspergillus fumigatus isolate at 1 mg/mL after 7 days by agar diffusion method
# Format: functional
# Settings: 168 h, read-out: Diameter of inhibition zone
# Method in brief: (§1)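 Agar disc diffusion: 5 mm sterile paper discs soaked in 1 mg/mL test solution in DMSO were placed on agar seeded with the organism, in triplicate, with a DMSO-only control. Bacterial plates were incubated at 37 °C for 24 h and fungal plates for 7 days. Read-out was the average inhibition-zone diameter in mm. Fungi were clinical isolates.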
row,SMILES,zone of inhibition at 1000 µg/mL
1,Clc1ccc(C(Cn2nnnc2Cc2ccccc2)OCc2nnc(Nc3ccccc3)o2)cc1 (configuration not stated),≥ 14 mm
2,Sc1nnc(COC(Cn2nnnc2Cc2ccccc2)c2ccc(Cl)cc2)o1 (configuration not stated),≥ 14 mm
3,Cc1cc(C)n(C(=O)COC(Cn2nnnc2Cc2ccccc2)c2ccc(Cl)cc2)n1 (configuration not stated),≥ 14 mm

# Test system: Micrococcus luteus
# Assay: Antibacterial activity against Micrococcus luteus ATCC 21881 at 1 mg/mL after 24 hrs by agar diffusion method
# Format: functional
# Settings: ATCC 21881, 24 h, read-out: Diameter of inhibition zone
# Method in brief: as §1
row,SMILES,zone of inhibition at 1000 µg/mL
1,Clc1ccc(C(Cn2nnnc2Cc2ccccc2)OCc2nnc(Nc3ccccc3)o2)cc1 (configuration not stated),≥ 14 mm
2,Sc1nnc(COC(Cn2nnnc2Cc2ccccc2)c2ccc(Cl)cc2)o1 (configuration not stated),≥ 14 mm
3,Cc1cc(C)n(C(=O)COC(Cn2nnnc2Cc2ccccc2)c2ccc(Cl)cc2)n1 (configuration not stated),≥ 14 mm

# Test system: Candida albicans
# Assay: Antifungal activity against Candida albicans isolate after 72 hrs by twofold serial dilution method
# Format: functional
# Settings: not given
row,SMILES,MIC
1,Clc1ccc(C(Cn2nnnc2Cc2ccccc2)OCc2nnc(Nc3ccccc3)o2)cc1 (configuration not stated),25 µg/mL
2,Sc1nnc(COC(Cn2nnnc2Cc2ccccc2)c2ccc(Cl)cc2)o1 (configuration not stated),100 µg/mL
3,Cc1cc(C)n(C(=O)COC(Cn2nnnc2Cc2ccccc2)c2ccc(Cl)cc2)n1 (configuration not stated),100 µg/mL

# Test system: Klebsiella pneumoniae
# Assay: Antibacterial activity against Klebsiella pneumoniae isolate at 1 mg/mL after 24 hrs by agar diffusion method
# Format: functional
# Settings: read-out: Diameter of inhibition zone
# Method in brief: as §1
row,SMILES,zone of inhibition at 1000 µg/mL
1,Clc1ccc(C(Cn2nnnc2Cc2ccccc2)OCc2nnc(Nc3ccccc3)o2)cc1 (configuration not stated),≥ 14 mm
2,Sc1nnc(COC(Cn2nnnc2Cc2ccccc2)c2ccc(Cl)cc2)o1 (configuration not stated),≥ 14 mm
3,Cc1cc(C)n(C(=O)COC(Cn2nnnc2Cc2ccccc2)c2ccc(Cl)cc2)n1 (configuration not stated),≥ 14 mm

# Test system: Aspergillus fumigatus
# Assay: Antifungal activity against Aspergillus fumigatus isolate after 72 hrs by twofold serial dilution method
# Format: functional
# Settings: not given
row,SMILES,MIC
1,Clc1ccc(C(Cn2nnnc2Cc2ccccc2)OCc2nnc(Nc3ccccc3)o2)cc1 (configuration not stated),≥ 200 µg/mL
2,Sc1nnc(COC(Cn2nnnc2Cc2ccccc2)c2ccc(Cl)cc2)o1 (configuration not stated),≥ 200 µg/mL
3,Cc1cc(C)n(C(=O)COC(Cn2nnnc2Cc2ccccc2)c2ccc(Cl)cc2)n1 (configuration not stated),≥ 200 µg/mL

# Test system: Bacillus subtilis
# Assay: Antibacterial activity against Bacillus subtilis NRRL B-14819 after 24 to 48 hrs by twofold serial dilution method
# Format: functional
# Settings: not given
# Method in brief: (§2)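 Broth microdilution in Müller–Hinton broth. DMSO stocks at 800 were diluted twofold from 400 down to 6.25. Wells received 10^6 CFU/mL bacterial suspension and were incubated at 36 °C for 24–48 h, with controls. MIC was read per well. Duplicate assays; run only for compounds giving inhibition zones ≥14 mm.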
row,SMILES,MIC
1,Clc1ccc(C(Cn2nnnc2Cc2ccccc2)OCc2nnc(Nc3ccccc3)o2)cc1 (configuration not stated),50 µg/mL
2,Sc1nnc(COC(Cn2nnnc2Cc2ccccc2)c2ccc(Cl)cc2)o1 (configuration not stated),100 µg/mL
3,Cc1cc(C)n(C(=O)COC(Cn2nnnc2Cc2ccccc2)c2ccc(Cl)cc2)n1 (configuration not stated),50 µg/mL

# Test system: Pseudomonas aeruginosa
# Assay: Antibacterial activity against Pseudomonas aeruginosa ATCC 27853 after 24 to 48 hrs by twofold serial dilution method
# Format: functional
# Settings: not given
# Method in brief: as §2
row,SMILES,MIC
1,Clc1ccc(C(Cn2nnnc2Cc2ccccc2)OCc2nnc(Nc3ccccc3)o2)cc1 (configuration not stated),≥ 200 µg/mL
2,Sc1nnc(COC(Cn2nnnc2Cc2ccccc2)c2ccc(Cl)cc2)o1 (configuration not stated),≥ 200 µg/mL
3,Cc1cc(C)n(C(=O)COC(Cn2nnnc2Cc2ccccc2)c2ccc(Cl)cc2)n1 (configuration not stated),≥ 200 µg/mL

# Test system: Aspergillus niger
# Assay: Antifungal activity against Aspergillus niger isolate after 72 hrs by twofold serial dilution method
# Format: functional, organism-based
# Settings: not given
row,SMILES,Activity
1,Clc1ccc(C(Cn2nnnc2Cc2ccccc2)OCc2nnc(Nc3ccccc3)o2)cc1 (configuration not stated),inactive
2,Sc1nnc(COC(Cn2nnnc2Cc2ccccc2)c2ccc(Cl)cc2)o1 (configuration not stated),inactive
3,Cc1cc(C)n(C(=O)COC(Cn2nnnc2Cc2ccccc2)c2ccc(Cl)cc2)n1 (configuration not stated),inactive

# Test system: Pseudomonas aeruginosa
# Assay: Antibacterial activity against Pseudomonas aeruginosa ATCC 27853 at 1 mg/mL after 24 hrs by agar diffusion method
# Format: functional
# Settings: ATCC 27853, 24 h, read-out: Diameter of inhibition zone
# Method in brief: as §1
row,SMILES,zone of inhibition at 1000 µg/mL
1,Clc1ccc(C(Cn2nnnc2Cc2ccccc2)OCc2nnc(Nc3ccccc3)o2)cc1 (configuration not stated),≥ 14 mm
2,Sc1nnc(COC(Cn2nnnc2Cc2ccccc2)c2ccc(Cl)cc2)o1 (configuration not stated),≥ 14 mm
3,Cc1cc(C)n(C(=O)COC(Cn2nnnc2Cc2ccccc2)c2ccc(Cl)cc2)n1 (configuration not stated),≥ 14 mm

# Test system: Staphylococcus aureus
# Assay: Antibacterial activity against Staphylococcus aureus ATCC 6538 at 1 mg/mL after 24 hrs by agar diffusion method
# Format: functional
# Settings: ATCC 6538, 24 h, read-out: Diameter of inhibition zone
# Method in brief: as §1
row,SMILES,zone of inhibition at 1000 µg/mL
1,Clc1ccc(C(Cn2nnnc2Cc2ccccc2)OCc2nnc(Nc3ccccc3)o2)cc1 (configuration not stated),≥ 14 mm
2,Sc1nnc(COC(Cn2nnnc2Cc2ccccc2)c2ccc(Cl)cc2)o1 (configuration not stated),≥ 14 mm
3,Cc1cc(C)n(C(=O)COC(Cn2nnnc2Cc2ccccc2)c2ccc(Cl)cc2)n1 (configuration not stated),≥ 14 mm

# Test system: Pichia kudriavzevii
# Assay: Antifungal activity against Candida krusei isolate after 72 hrs by twofold serial dilution method
# Format: functional, organism-based
# Settings: not given
row,SMILES,Activity
1,Clc1ccc(C(Cn2nnnc2Cc2ccccc2)OCc2nnc(Nc3ccccc3)o2)cc1 (configuration not stated),inactive
2,Sc1nnc(COC(Cn2nnnc2Cc2ccccc2)c2ccc(Cl)cc2)o1 (configuration not stated),inactive
3,Cc1cc(C)n(C(=O)COC(Cn2nnnc2Cc2ccccc2)c2ccc(Cl)cc2)n1 (configuration not stated),inactive

# Test system: Escherichia coli
# Assay: Antibacterial activity against Escherichia coli ATCC 25922 after 24 to 48 hrs by twofold serial dilution method
# Format: functional
# Settings: not given
# Method in brief: as §2
row,SMILES,MIC
1,Clc1ccc(C(Cn2nnnc2Cc2ccccc2)OCc2nnc(Nc3ccccc3)o2)cc1 (configuration not stated),50 µg/mL
2,Sc1nnc(COC(Cn2nnnc2Cc2ccccc2)c2ccc(Cl)cc2)o1 (configuration not stated),≥ 200 µg/mL
3,Cc1cc(C)n(C(=O)COC(Cn2nnnc2Cc2ccccc2)c2ccc(Cl)cc2)n1 (configuration not stated),100 µg/mL

# Test system: Bacillus subtilis
# Assay: Antibacterial activity against Bacillus subtilis NRRL B-14819 at 1 mg/mL after 24 hrs by agar diffusion method
# Format: functional
# Settings: read-out: Diameter of inhibition zone
# Method in brief: as §1
row,SMILES,zone of inhibition at 1000 µg/mL
1,Clc1ccc(C(Cn2nnnc2Cc2ccccc2)OCc2nnc(Nc3ccccc3)o2)cc1 (configuration not stated),≥ 14 mm
2,Sc1nnc(COC(Cn2nnnc2Cc2ccccc2)c2ccc(Cl)cc2)o1 (configuration not stated),≥ 14 mm
3,Cc1cc(C)n(C(=O)COC(Cn2nnnc2Cc2ccccc2)c2ccc(Cl)cc2)n1 (configuration not stated),≥ 14 mm

# Test system: Trichophyton rubrum
# Assay: Antifungal activity against Trichophyton rubrum isolate after 72 hrs by twofold serial dilution method
# Format: functional, organism-based
# Settings: not given
row,SMILES,Activity
1,Clc1ccc(C(Cn2nnnc2Cc2ccccc2)OCc2nnc(Nc3ccccc3)o2)cc1 (configuration not stated),inactive
2,Sc1nnc(COC(Cn2nnnc2Cc2ccccc2)c2ccc(Cl)cc2)o1 (configuration not stated),inactive
3,Cc1cc(C)n(C(=O)COC(Cn2nnnc2Cc2ccccc2)c2ccc(Cl)cc2)n1 (configuration not stated),inactive

# Test system: Micrococcus luteus
# Assay: Antibacterial activity against Micrococcus luteus ATCC 21881 after 24 to 48 hrs by twofold serial dilution method
# Format: functional
# Settings: not given
# Method in brief: as §2
row,SMILES,MIC
1,Clc1ccc(C(Cn2nnnc2Cc2ccccc2)OCc2nnc(Nc3ccccc3)o2)cc1 (configuration not stated),≥ 200 µg/mL
2,Sc1nnc(COC(Cn2nnnc2Cc2ccccc2)c2ccc(Cl)cc2)o1 (configuration not stated),100 µg/mL
3,Cc1cc(C)n(C(=O)COC(Cn2nnnc2Cc2ccccc2)c2ccc(Cl)cc2)n1 (configuration not stated),50 µg/mL

# Test system: Staphylococcus aureus
# Assay: Antibacterial activity against Staphylococcus aureus ATCC 6538 after 24 to 48 hrs by twofold serial dilution method
# Format: functional
# Settings: not given
# Method in brief: as §2
row,SMILES,MIC
1,Clc1ccc(C(Cn2nnnc2Cc2ccccc2)OCc2nnc(Nc3ccccc3)o2)cc1 (configuration not stated),25 µg/mL
2,Sc1nnc(COC(Cn2nnnc2Cc2ccccc2)c2ccc(Cl)cc2)o1 (configuration not stated),50 µg/mL
3,Cc1cc(C)n(C(=O)COC(Cn2nnnc2Cc2ccccc2)c2ccc(Cl)cc2)n1 (configuration not stated),25 µg/mL

# Test system: Mus musculus
# Assay: Anticonvulsant activity in Wister albino mouse assessed as protection against subcutaneous metrazole-induced seizures at 100 mg/kg, ip administered 30 mins before metrazole challenge measured after 30 mins
# Format: functional
# Settings: route intraperitoneal
# Method in brief: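 Wistar albino mice, either sex, 25–30 g, 3 months old, in groups of six. Compounds in DMSO were given ip at 30, 100 or 300 mg/kg; vehicle-only controls. After 30 min, metrazole 100 mg/kg in DMSO was injected sc at the posterior midline. Protection meant absence of any clonic spasm lasting ≥5 s; scored as protected/tested.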
row,SMILES,Activity
1,Cc1cc(C)n(C(=O)COC(Cn2nnnc2Cc2ccccc2)c2ccc(Cl)cc2)n1 (configuration not stated),0%

# Test system: Candida albicans
# Assay: Antifungal activity against Candida albicans isolate at 1 mg/mL after 7 days by twofold serial dilution method
# Format: functional
# Settings: 168 h, read-out: Diameter of inhibition zone
row,SMILES,zone of inhibition at 1000 µg/mL
1,Clc1ccc(C(Cn2nnnc2Cc2ccccc2)OCc2nnc(Nc3ccccc3)o2)cc1 (configuration not stated),≥ 14 mm
2,Sc1nnc(COC(Cn2nnnc2Cc2ccccc2)c2ccc(Cl)cc2)o1 (configuration not stated),≥ 14 mm
3,Cc1cc(C)n(C(=O)COC(Cn2nnnc2Cc2ccccc2)c2ccc(Cl)cc2)n1 (configuration not stated),≥ 14 mm

# Test system: Mus musculus
# Assay: Anticonvulsant activity in Wister albino mouse assessed as protection against maximal electroshock-induced seizures at 100 mg/kg, ip administered 30 mins before metrazole challenge measured after 30 mins
# Format: functional
# Settings: route intraperitoneal
row,SMILES,Activity
1,Cc1cc(C)n(C(=O)COC(Cn2nnnc2Cc2ccccc2)c2ccc(Cl)cc2)n1 (configuration not stated),0%

# Test system: Candida tropicalis
# Assay: Antifungal activity against Candida tropicalis isolate after 72 hrs by twofold serial dilution method
# Format: functional, organism-based
# Settings: not given
row,SMILES,Activity
1,Clc1ccc(C(Cn2nnnc2Cc2ccccc2)OCc2nnc(Nc3ccccc3)o2)cc1 (configuration not stated),inactive
2,Sc1nnc(COC(Cn2nnnc2Cc2ccccc2)c2ccc(Cl)cc2)o1 (configuration not stated),inactive
3,Cc1cc(C)n(C(=O)COC(Cn2nnnc2Cc2ccccc2)c2ccc(Cl)cc2)n1 (configuration not stated),inactive

# Test system: Escherichia coli
# Assay: Antibacterial activity against Escherichia coli ATCC 25922 at 1 mg/mL after 24 hrs by agar diffusion method
# Format: functional
# Settings: ATCC 25922, 24 h, read-out: Diameter of inhibition zone
# Method in brief: as §1
row,SMILES,zone of inhibition at 1000 µg/mL
1,Clc1ccc(C(Cn2nnnc2Cc2ccccc2)OCc2nnc(Nc3ccccc3)o2)cc1 (configuration not stated),≥ 14 mm
2,Sc1nnc(COC(Cn2nnnc2Cc2ccccc2)c2ccc(Cl)cc2)o1 (configuration not stated),≥ 14 mm
3,Cc1cc(C)n(C(=O)COC(Cn2nnnc2Cc2ccccc2)c2ccc(Cl)cc2)n1 (configuration not stated),≥ 14 mm

# Test system: Klebsiella pneumoniae
# Assay: Antibacterial activity against Klebsiella pneumoniae isolate after 24 to 48 hrs by twofold serial dilution method
# Format: functional
# Settings: not given
# Method in brief: as §2
row,SMILES,MIC
1,Clc1ccc(C(Cn2nnnc2Cc2ccccc2)OCc2nnc(Nc3ccccc3)o2)cc1 (configuration not stated),≥ 200 µg/mL
2,Sc1nnc(COC(Cn2nnnc2Cc2ccccc2)c2ccc(Cl)cc2)o1 (configuration not stated),≥ 200 µg/mL
3,Cc1cc(C)n(C(=O)COC(Cn2nnnc2Cc2ccccc2)c2ccc(Cl)cc2)n1 (configuration not stated),≥ 200 µg/mL
